Laboratory results from ChEMBL document CHEMBL3232956, “Solid-supported synthesis, molecular modeling, and biological activity of long-chain arylpiperazine derivatives with cyclic amino acid amide fragments as 5-HT(7) and 5-HT(1A) receptor ligands” (Eur J Med Chem, 2014).

Assays:
Type in all cases: cell-based
HEK293 [1] = test: Selectivity ratio of Ki for human 5-HT7 receptor expressed in HEK293 cells to Ki for human 5-HT1A receptor expressed in HEK293 cells
Procedure, shortened: (§1)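 Ratios computed from Ki values from radioligand displacement in HEK293 membranes stably expressing human receptors: [3H]-8-OH-DPAT for 5-HT1A (1 h, room temperature) and [3H]-5-CT for 5-HT7b (1 h, 37 °C), filtration read-out. Each compound in triplicate at 7-8 concentrations (10^-11–10^-4 M); Ki by Cheng-Prusoff.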

[2] = target: T1, 5-hydroxytryptamine receptor 1A (Homo sapiens, UniProt P08908); test: Displacement of [3H]-8-OH-DPAT from human 5-HT1A receptor expressed in HEK293 cells after 1 hr by beta-counting
T1 sequence (P08908 whole entry): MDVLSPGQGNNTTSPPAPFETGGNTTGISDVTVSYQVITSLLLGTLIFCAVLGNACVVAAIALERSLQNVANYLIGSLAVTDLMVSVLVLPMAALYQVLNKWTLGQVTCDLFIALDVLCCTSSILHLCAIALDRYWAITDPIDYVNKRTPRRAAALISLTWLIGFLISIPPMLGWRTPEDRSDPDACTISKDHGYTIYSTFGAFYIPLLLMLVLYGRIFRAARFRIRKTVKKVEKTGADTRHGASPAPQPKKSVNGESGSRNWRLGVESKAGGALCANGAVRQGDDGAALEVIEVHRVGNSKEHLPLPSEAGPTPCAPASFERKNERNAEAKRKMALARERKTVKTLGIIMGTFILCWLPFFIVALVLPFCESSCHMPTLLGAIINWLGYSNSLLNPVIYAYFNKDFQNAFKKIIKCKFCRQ
Procedure, shortened: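 Human 5-HT1A receptor stably expressed in HEK293 cells; pellet homogenized in 20 vol buffer (50 mM Tris-HCl, 0.1 mM EDTA, 4 mM MgCl2, 0.1% ascorbate, pargyline), spun twice 35,000 g 20 min 4 °C, 15 min 37 °C between spins. Displacement of [3H]-8-OH-DPAT (187 Ci/mmol), 1 h room temperature; filtration, filter-bound radioactivity. Triplicate at 7-8 concentrations (10^-11–10^-4 M); Ki via Cheng-Prusoff.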

HEK293 [3] = test: Selectivity ratio of Ki for human 5-HT1A receptor expressed in HEK293 cells to Ki for human 5-HT7 receptor expressed in HEK293 cells; procedure, shortened: as §1
[4] = target: 5-hydroxytryptamine receptor 7 (Homo sapiens, UniProt P34969); test: Displacement of [3H]-5-CT from human 5-HT7 receptor expressed in HEK293 cells after 1 hr by beta-counting
Sequence of 5-hydroxytryptamine receptor 7 (P34969 whole entry): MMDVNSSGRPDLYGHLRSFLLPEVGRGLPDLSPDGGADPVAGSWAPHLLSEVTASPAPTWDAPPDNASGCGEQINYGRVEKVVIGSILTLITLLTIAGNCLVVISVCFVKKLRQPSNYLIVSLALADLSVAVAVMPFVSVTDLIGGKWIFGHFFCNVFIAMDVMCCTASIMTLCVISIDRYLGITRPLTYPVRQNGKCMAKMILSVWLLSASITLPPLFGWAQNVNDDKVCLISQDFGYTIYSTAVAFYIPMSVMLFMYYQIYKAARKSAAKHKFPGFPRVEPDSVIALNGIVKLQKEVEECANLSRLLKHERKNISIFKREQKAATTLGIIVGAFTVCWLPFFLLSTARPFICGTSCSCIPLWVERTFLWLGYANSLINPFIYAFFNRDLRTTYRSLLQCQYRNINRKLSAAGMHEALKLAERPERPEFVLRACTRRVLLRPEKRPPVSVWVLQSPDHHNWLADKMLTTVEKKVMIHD

SMILES | Ki [2] [nM] | Ki [4] [nM] | Ratio Ki (HEK293 [1]) | Ratio Ki (HEK293 [3])
NC(=O)[C@@H]1CCCN1C(=O)CCCCCN1CCN(c2cccc(Cl)c2Cl)CC1 | 4 | 179 | 45 | < 1
NC(=O)[C@@H]1Cc2ccccc2CN1C(=O)CCCCCN1CCN(c2noc3ccccc23)CC1 | 230 | 22 | < 1 | 10
NC(=O)[C@@H]1Cc2ccccc2CN1C(=O)CCCCCN1CCN(c2ccccc2O)CC1 | 72 | 476 | 7 | < 1
NC(=O)[C@@H]1Cc2ccccc2CN1C(=O)CCCCN1CCN(c2noc3ccccc23)CC1 | 377 | 18 | < 1 | 21
COc1ccccc1N1CCN(CCCCC(=O)N2Cc3ccccc3C[C@H]2C(N)=O)CC1 | 107 | 551 | 5 | < 1
NC(=O)[C@@H]1CCCN1C(=O)CCCCCN1CCN(c2ccccc2F)CC1 | 141 | 3130 | 22 | < 1
NC(=O)[C@@H]1Cc2ccccc2CN1C(=O)CCCCCN1CCN(c2ccc(F)cc2)CC1 | 643 | 107 | < 1 | 6
NC(=O)[C@@H]1Cc2ccccc2CN1C(=O)CCCCCN1CCN(c2cccc(Cl)c2)CC1 | 499 | 725 | 1 | < 1
NC(=O)[C@@H]1CCCN1C(=O)CCCCCN1CCN(c2cccc(Cl)c2)CC1 | 38 | 478 | 13 | < 1
NC(=O)[C@@H]1Cc2ccccc2CN1C(=O)CCCCCN1CCN(c2ccccc2Cl)CC1 | 236 | 393 | 2 | < 1
NC(=O)[C@@H]1CCCN1C(=O)CCCCN1CCN(c2ccccc2O)CC1 | 52 | 1870 | 36 | < 1
NC(=O)[C@@H]1CCCN1C(=O)CCCCCCN1CCN(c2noc3ccccc23)CC1 | 122 | 101 | < 1 | 1
CSc1ccccc1N1CCN(CCCCCC(=O)NC2CCCc3ccccc32)CC1 (stereo unspecified) |  | 0.22 |  | 
NC(=O)[C@@H]1CCCN1C(=O)CCCCCN1CCN(c2noc3ccccc23)CC1 | 214 | 50 | < 1 | 4
NC(=O)[C@@H]1Cc2ccccc2CN1C(=O)CCCCCN1CCN(c2cccc(Cl)c2Cl)CC1 | 16 | 95 | 6 | < 1
NC(=O)[C@@H]1CCCN1C(=O)CCCCN1CCN(c2cccc(Cl)c2Cl)CC1 | 83 | 113 | < 1 | < 1
COc1ccccc1N1CCN(CCCCCC(=O)N2CCC[C@H]2C(N)=O)CC1 | 44 | 1200 | 27 | < 1
COc1ccccc1N1CCN(CCCCCC(=O)N2Cc3ccccc3C[C@H]2C(N)=O)CC1 | 12 | 302 | 25 | < 1
NC(=O)[C@@H]1CCCN1C(=O)CCCCN1CCN(c2noc3ccccc23)CC1 | 2910 | 108 | < 1 | 27
NC(=O)[C@@H]1CCCN1C(=O)CCCCCN1CCN(c2ccccc2Cl)CC1 | 232 | 1310 | 6 | < 1
NC(=O)[C@@H]1CCCN1C(=O)CCCCCN1CCN(c2ccc(F)cc2)CC1 | 573 | 1190 | 2 | < 1
NC(=O)[C@@H]1Cc2ccccc2CN1C(=O)CCCCCCN1CCN(c2noc3ccccc23)CC1 | 89 | 28 | < 1 | 3
COc1ccccc1N1CCN(CCCCC(=O)N2CCC[C@H]2C(N)=O)CC1 | 214 | 634 | 3 | < 1
NC(=O)[C@@H]1Cc2ccccc2CN1C(=O)CCCCN1CCN(c2ccc(F)cc2)CC1 | 1910 | 295 | < 1 | 6
NC(=O)[C@@H]1Cc2ccccc2CN1C(=O)CCCCN1CCN(c2ccc(Cl)cc2)CC1 | 211 | 223 | 1 | < 1

The next lines start with results.

Ki [2] [nM] | Ki [4] [nM] | SMILES | Ratio Ki (HEK293 [1]) | Ratio Ki (HEK293 [3])
< 1 | 78 | CSc1ccccc1N1CCN(CCCCCC(=O)N2Cc3ccccc3C[C@H]2C(N)=O)CC1 | > 78 | < 1
6310 | 4150 | COc1ccccc1N1CCN(Cc2ccc(C(=O)N3CCC[C@H]3C(N)=O)cc2)CC1 | < 1 | 2
23 | 495 | CSc1ccccc1N1CCN(CCCCCCC(=O)N2CCC[C@H]2C(N)=O)CC1 | 21 | < 1
122 | 148 | CSc1ccccc1N1CCN(Cc2ccc(C(=O)N3Cc4ccccc4C[C@H]3C(N)=O)cc2)CC1 | 1 | < 1
47 | 163 | CSc1ccccc1N1CCN(CCCCC(=O)N2CCC[C@H]2C(N)=O)CC1 | 3 | < 1
77 | 579 | COc1ccccc1N1CCN(Cc2ccc(C(=O)N3Cc4ccccc4C[C@H]3C(N)=O)cc2)CC1 | 7 | < 1
18 | 51 | CSc1ccccc1N1CCN(CCCCC(=O)N2Cc3ccccc3C[C@H]2C(N)=O)CC1 | 3 | < 1
212 | 1200 | NC(=O)[C@@H]1Cc2ccccc2CN1C(=O)c1ccc(CN2CCN(c3cccc(Cl)c3Cl)CC2)cc1 | 6 | < 1
313 | 567 | CSc1ccccc1N1CCN(Cc2ccc(C(=O)N3CCC[C@H]3C(N)=O)cc2)CC1 | 2 | < 1
2 | 111 | CSc1ccccc1N1CCN(CCCCCCC(=O)N2Cc3ccccc3C[C@H]2C(N)=O)CC1 | 55 | < 1
14 | 153 | CSc1ccccc1N1CCN(CCCCCC(=O)N2CCC[C@H]2C(N)=O)CC1 | 11 | < 1
